Measured values from ChEMBL document CHEMBL4325901, “Novel multitarget-directed ligands targeting acetylcholinesterase and σ1 receptors as lead compounds for treatment of Alzheimer's disease: Synthesis, evaluation, and structural characterization of their complexes with acetylcholinesterase” (Eur J Med Chem, 2019).
Activity calls are given as the source filed them. No cut-off for these calls is given here.

Target: T1, 5-hydroxytryptamine receptor 4 (Homo sapiens, UniProt Q13639)
Assay: Displacement of [3H]-GR113808 from recombinant human 5-HT4BR expressed in membranes at 1 uM after 60 mins relative to control
Outline: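 Crude membranes from a stable recombinant cell line expressing 5-HT4B were incubated in duplicate at 25 °C for 60 min with compound at 10^-6 or 10^-8 M and 0.2 nM [3H]-GR113808 in 25 mM Tris, pH 7.4. They were filtered through polyethylenimine-presoaked GF/C filters and washed three times with ice-cold Tris. Nonspecific binding was defined with serotonin.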

T1 sequence (Q13639 whole entry): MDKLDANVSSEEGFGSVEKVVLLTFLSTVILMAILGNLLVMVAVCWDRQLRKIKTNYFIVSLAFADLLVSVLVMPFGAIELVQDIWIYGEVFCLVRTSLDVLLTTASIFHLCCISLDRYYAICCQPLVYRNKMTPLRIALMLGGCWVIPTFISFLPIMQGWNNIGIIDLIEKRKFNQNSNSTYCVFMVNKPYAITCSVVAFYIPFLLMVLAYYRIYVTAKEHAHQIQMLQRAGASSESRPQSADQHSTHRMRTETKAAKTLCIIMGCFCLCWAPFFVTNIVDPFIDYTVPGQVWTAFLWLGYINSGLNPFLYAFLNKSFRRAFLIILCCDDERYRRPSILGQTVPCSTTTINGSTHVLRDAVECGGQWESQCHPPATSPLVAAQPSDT

`COc1c(C(=O)CCC2CCN(CC3CCCCC3)CC2)cc(Cl)c2[nH]ccc12` and `COc1c(C(=O)CCC2CCN(CC3CCCCC3)CC2)ccc2[nH]ccc12` are the same in inhibition: 100% for the first, 100% for the second.

`O=C(CCC1CCN(CC2CCCCC2)CC1)c1cc(Cl)c2[nH]ccc2c1` and `O=C(CCC1CCN(CC2CCCCC2)CC1)c1ccc2[nH]ccc2c1` are the same in inhibition: 100% for the first, 100% for the second.

Going from `COc1c(C(=O)CCC2CCN(CC3CCCCC3)CC2)cc(Cl)c2c1ccn2S(=O)(=O)c1ccccc1` to `O=C(CCC1CCN(CC2CCCCC2)CC1)c1ccc2c(ccn2Cc2ccccc2)c1`, the inhibition falls from 62% to 42%.

Compared with `O=C(CCC1CCN(CC2CCCC2)CC1)c1ccc2[nH]ccc2c1`, `CCCCN1CCC(CCC(=O)c2ccc3[nH]ccc3c2)CC1` is lower in inhibition: 100% for the first, 97% for the second.

First: O=C(CCC1CCN(Cc2ccccc2)CC1)c1ccc2[nH]ccc2c1
Second: COc1c(C(=O)CCC2CCN(Cc3ccccc3)CC2)cc(Cl)c2[nH]ccc12
The inhibition of the first is lower: 90% for the first, 96% for the second.

Compared with `COc1cc2c(cc1OC)C(=O)C(CC1CCN(Cc3ccccc3)CC1)C2` (centres undefined), `COc1c(C(=O)CCC2CCN(Cc3ccccc3)CC2)cc(Cl)c2[nH]c([Si](C)(C)C)cc12` is higher in inhibition: 10% for the first, 62% for the second.

In the case of `CCCCN1CCC(CCC(=O)c2cc(Cl)c(N)cc2OC)CC1`, the inhibition is reported as 100%.

Target: T1, 5-hydroxytryptamine receptor 4
Assay: Displacement of [3H]-GR113808 from recombinant human 5-HT4BR expressed in membranes after 60 mins

`COc1c(C(=O)CCC2CCN(CC3CCCCC3)CC2)cc(Cl)c2[nH]ccc12` and `COc1c(C(=O)CCC2CCN(CC3CCCCC3)CC2)ccc2[nH]ccc12` are within 1.5-fold of each other in Ki: 0.0409 µM for the first, 0.051 µM for the second.

`O=C(CCC1CCN(CC2CCCCC2)CC1)c1cc(Cl)c2[nH]ccc2c1` and `O=C(CCC1CCN(CC2CCCCC2)CC1)c1ccc2[nH]ccc2c1` are the same in Ki: 0.0375 µM for the first, 0.0375 µM for the second.

Compared with `O=C(CCC1CCN(CC2CCCC2)CC1)c1ccc2[nH]ccc2c1`, `CCCCN1CCC(CCC(=O)c2ccc3[nH]ccc3c2)CC1` is 2-fold higher in Ki: 0.025 µM for the first, 0.0496 µM for the second. The first binds more tightly here.

`O=C(CCC1CCN(Cc2ccccc2)CC1)c1ccc2[nH]ccc2c1` and `COc1c(C(=O)CCC2CCN(Cc3ccccc3)CC2)cc(Cl)c2[nH]ccc12` are within 1.5-fold of each other in Ki: 0.169 µM for the first, 0.15 µM for the second.

Target: T2, Acetylcholinesterase (Homo sapiens, UniProt P22303)
T2 sequence (P22303 whole entry): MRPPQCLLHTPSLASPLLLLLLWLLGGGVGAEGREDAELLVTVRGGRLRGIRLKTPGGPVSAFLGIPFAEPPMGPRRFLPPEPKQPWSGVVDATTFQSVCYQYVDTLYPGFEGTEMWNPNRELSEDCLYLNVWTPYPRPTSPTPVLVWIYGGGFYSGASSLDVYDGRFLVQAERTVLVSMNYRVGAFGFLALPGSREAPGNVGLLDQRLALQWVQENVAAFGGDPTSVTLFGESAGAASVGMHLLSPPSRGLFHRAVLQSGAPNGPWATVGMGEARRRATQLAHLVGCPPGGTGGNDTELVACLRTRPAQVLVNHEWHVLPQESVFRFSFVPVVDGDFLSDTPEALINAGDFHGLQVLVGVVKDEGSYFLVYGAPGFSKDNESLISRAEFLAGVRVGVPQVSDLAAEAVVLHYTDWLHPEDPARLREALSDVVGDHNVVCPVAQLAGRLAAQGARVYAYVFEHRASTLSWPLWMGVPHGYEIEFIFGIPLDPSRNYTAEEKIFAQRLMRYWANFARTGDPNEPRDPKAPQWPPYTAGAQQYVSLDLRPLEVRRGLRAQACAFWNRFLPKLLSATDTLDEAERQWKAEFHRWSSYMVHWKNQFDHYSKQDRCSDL
Assay: Inhibition of human erythrocytes AChE using acetylthiocholine iodide as substrate preincubated for 5 mins followed by substrate addition measured at 1 min time interval for 10 mins by Ellman's method

`COc1c(C(=O)CCC2CCN(CC3CCCCC3)CC2)cc(Cl)c2[nH]ccc12` and `COc1c(C(=O)CCC2CCN(CC3CCCCC3)CC2)cc(Cl)c2c1ccn2C` are within 1.5-fold of each other in IC50: 0.0914 µM for the first, 0.0844 µM for the second.

First: O=C(CCC1CCN(CC2CCCCC2)CC1)c1cc(Cl)c2[nH]ccc2c1
Second: O=C(CCC1CCN(CC2CCCCC2)CC1)c1ccc2[nH]ccc2c1
The IC50 of the first is 1.8-fold lower: 0.0288 µM for the first, 0.051 µM for the second.

Compared with `COc1c(C(=O)CCC2CCN(CC3CCCCC3)CC2)cc(Cl)c2c1ccn2S(=O)(=O)c1ccccc1`, `COc1c(C(=O)CCC2CCN(CC3CCCCC3)CC2)cc(Cl)c2c1ccn2Cc1ccccc1` is 2.1-fold lower in IC50: 0.559 µM for the first, 0.261 µM for the second.

Going from `O=C(CCC1CCN(CC2CCCC2)CC1)c1ccc2[nH]ccc2c1` to `COc1c(C(=O)CCC2CCN(CC3CCCCC3)CC2)ccc2[nH]ccc12`, the IC50 falls from 0.094 µM to 0.04 µM (2.4-fold). The second is the more potent here.

First: CCCCN1CCC(CCC(=O)c2ccc3[nH]ccc3c2)CC1
Second: O=C(CCC1CCN(Cc2ccccc2)CC1)c1ccc2[nH]ccc2c1
The IC50 of the first is 54-fold higher: 0.716 µM for the first, 0.0133 µM for the second.

Going from `O=C(CCC1CCN(CC2CCCCC2)CC1)c1ccc2c(ccn2Cc2ccccc2)c1` to `COc1c(C(=O)CCC2CCN(Cc3ccccc3)CC2)cc(Cl)c2[nH]ccc12`, the IC50 falls from 0.133 µM to 0.0204 µM (6.5-fold).

`COc1c(C(=O)CCC2CCN(Cc3ccccc3)CC2)cc(Cl)c2[nH]c([Si](C)(C)C)cc12` was tested, and the IC50 was 0.275 µM.

Target: Sigma non-opioid intracellular receptor 1 (Homo sapiens, UniProt Q99720)
Sequence (Q99720 whole entry): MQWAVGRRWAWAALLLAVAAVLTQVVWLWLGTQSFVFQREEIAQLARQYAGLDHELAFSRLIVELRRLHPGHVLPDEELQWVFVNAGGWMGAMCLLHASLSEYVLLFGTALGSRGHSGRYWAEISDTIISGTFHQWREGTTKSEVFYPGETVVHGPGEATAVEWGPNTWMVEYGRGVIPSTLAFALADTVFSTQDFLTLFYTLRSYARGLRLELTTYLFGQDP
Assay: Displacement of [3H]-(+)-pentazocine from sigma-1 receptor in human Jurkat cell membranes after 2 hrs by liquid scintillation counting method

`COc1c(C(=O)CCC2CCN(CC3CCCCC3)CC2)cc(Cl)c2[nH]ccc12` and `O=C(CCC1CCN(CC2CCCCC2)CC1)c1cc(Cl)c2[nH]ccc2c1` are the same in Ki: 0.0051 µM for the first, 0.0051 µM for the second.

Compared with `O=C(CCC1CCN(Cc2ccccc2)CC1)c1ccc2[nH]ccc2c1`, `COc1c(C(=O)CCC2CCN(Cc3ccccc3)CC2)cc(Cl)c2[nH]ccc12` is 1.7-fold higher in Ki: 0.0033 µM for the first, 0.0057 µM for the second.

`COc1cc(N)c(Cl)cc1C(=O)CCC1CCN(CC2CCCCC2)CC1` gave a Ki of 0.051 µM.

Target: T2, Acetylcholinesterase
Assay: Non-competitive inhibition of human erythrocytes AChE up to 1 uM using varying levels of acetylthiocholine iodide substrate preincubated for 5 mins followed by substrate addition measured at 1 min time interval for 10 mins by Lineweaver-Burk plot analysis

With `COc1c(C(=O)CCC2CCN(CC3CCCCC3)CC2)cc(Cl)c2[nH]ccc12` the inhibition was “Active”.

Tested on: Mus musculus
Assay: Cognition enhancing effect in Swiss mouse assessed as protection against dizocilpine-induced spatial memory impairment by measuring spontaneous alternation performance at 0.1 to 1 mg/kg, ip pretreated for 10 mins followed by dizocilpine treatment and measured after 20 mins by Y-maze test
Assay type: functional, organism-based
Outline: (§1)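 Male Swiss mice, 6 weeks, 32 g, groups of 12e16. Compounds dissolved in 10% DMSO in saline, diluted in saline; vehicle 2% DMSO in saline. Given IP 10 min before dizocilpine 0.15 mg/kg IP, 20 min before Y-maze session (alternation % and arm entries) or passive-avoidance training (footshock 3 s on entering dark compartment; step-through latency).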

In the case of `O=C(CCC1CCN(CC2CCCCC2)CC1)c1cc(Cl)c2[nH]ccc2c1`, the Activity is reported as “inactive”.

Tested on: Mus musculus
Assay: Cognition enhancing effect in Swiss mouse assessed as protection against dizocilpine-induced long term non-spatial memory impairment by measuring increase in step-through latency at 0.1 mg/kg, ip pretreated for 10 mins followed by dizocilpine treatment and measured after 20 mins by passive avoidance test relative to control
Assay type: functional
Outline: as §1

In the case of `O=C(CCC1CCN(CC2CCCCC2)CC1)c1cc(Cl)c2[nH]ccc2c1`, the Activity is reported as 40%.

Target: T1, 5-hydroxytryptamine receptor 4
Assay: Agonist activity at 5-HT4R (unknown origin) expressed in CHO cells assessed as intracellular cAMP accumulation after 15 mins by radio-immunoassay
Assay type: functional, cell-based
Outline: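 Stably transfected CHO cells grown to confluence, serum-starved 4 h, then preincubated 15 min in serum-free medium with 5 mM theophylline, 10 mM pargyline and […] to block endogenous 5-HT1B receptors. 5-HT or test compound added for a further 15 min. Stopped with ice-cold ethanol, 30 min at room temperature, ethanol fraction dried, cAMP quantified by competitive radioimmunoassay.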

In the case of `COc1cc(N)c(Cl)cc1C(=O)CCC1CCN(CC2CCCCC2)CC1`, the Activity is reported as “Active”.

Target: T1, 5-hydroxytryptamine receptor 4
Assay: Antagonist activity at 5-HT4R (unknown origin) expressed in CHO cells assessed as reduction in intracellular cAMP accumulation after 15 mins by radio-immunoassay
Assay type: functional, cell-based

In the case of `COc1c(C(=O)CCC2CCN(CC3CCCCC3)CC2)cc(Cl)c2[nH]ccc12`, the inhibition is reported as “Active”.
